Data as given in ChEMBL document CHEMBL1158805, “Neurotoxic meroditerpenoids from the tropical marine brown alga Stypopodium flabelliforme” (J Nat Prod, 2005).

Key:
Artemia salina = assay: Toxicity in Artemia salina after 24 hrs; assay type: organism-based; conditions: in vivo
Method in brief: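 About 15 hatched Artemia salina per well in roughly 5 mL of artificial seawater, with sample added in 50 µL EtOH. Held 24 h at 28 °C, then live and dead shrimp counted. Run in duplicate.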

NCI-H460 = assay: Cytotoxicity against human NCI-H460 cells after 48 hrs by MTT assay; assay type: functional; conditions: NCI-H460, 48 h, read-out: LC50 (the source's name)
Method in brief: (§1)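 Cells seeded at 6000/well in RPMI 1640 with 10% FBS. After 24 h, compound in DMSO, diluted in serum-free medium, was added (DMSO under 1% final). Viability was read by MTT reduction after 48 h, giving LC50.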

[1] = Cytotoxicity against mouse Neuro2a cells after 48 hrs by MTT assay; assay type: functional; conditions: N2a, read-out: LC50 (the source's name); method in brief: as §1
Neuro2a = assay: Inhibition of voltage-gated sodium channel in mouse Neuro2a cells after 22 hrs; assay type: cell-based
[2] = Increase in calcium influx in Sprague-Dawley rat CGN measured every 6 seconds for 24 mins by FLIPR assay; assay type: functional
Method in brief: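 Cerebellar granule neurons from 8-day-old Sprague-Dawley rat cerebella were used at 10-13 days in culture. Cells were loaded 1 h at 37 °C with 4 µM fluo-3 AM and 0.04% pluronic acid in Locke's buffer (pH 7.4), washed, then read by FLIPR (488 nm excitation, 500-560 nm emission). Baseline was read every 3 s for 1 min, readings stayed at 3 s for 2 min after addition, then every 6 s, 24 min total. Response was AUC (trapezoid rule); EC50 came from a logistic fit.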

[3] = Cytotoxicity against Sprague-Dawley rat CGN assessed as LDH efflux after 2 hrs in presence of tetrodotoxin; assay type: ADME
[4] = Cytotoxicity against Sprague-Dawley rat CGN assessed as LDH efflux after 2 hrs; conditions: CGN (primary cells from Sprague-Dawley rat), read-out: LC50
Method in brief: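 Primary cerebellar granule neurons from 8-day-old Sprague-Dawley rats in BME with 25 mM KCl, 10 µM cytosine arabinoside added after 18-24 h, used at 10-13 days in culture. Washed into Locke's buffer (pH 7.4, 1% DMSO) and exposed to compound (1-100 µM) for 2 h at 22 °C. LDH released to medium assayed. Logistic fit of concentration-response; triplicate, repeated twice.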

| Compound | LC90 (Artemia salina) [µM] | CC50 (NCI-H460) [µM] | CC50 [1] [µM] | Activity (Neuro2a) [µM] | EC50 [2] [µM] | Activity [3] | CC50 at 2 h [4] [µM] |
| --- | --- | --- | --- | --- | --- | --- | --- |
| Cc1cc(O)cc2c1O[C@]1(C)CC[C@@H]3[C@](C)(CC[C@H]4C(C)(C)[C@@H](O)CC[C@]34C)[C@H]1C2 | 24 | 24 | 2 | 0.7 |  |  |  |
| C[C@H]1CC[C@@H]2[C@@]3(C)CC[C@H](O)C(C)(C)[C@@H]3CC[C@@]2(C)[C@]12Cc1c(O)c(O)cc(C=O)c1O2 |  |  |  |  | 100 |  |  |
| COc1c(C)cc(O)c2c1C[C@H]1[C@@]3(C)CC[C@H]4C(C)(C)[C@@H](O)CC[C@@]4(C)[C@H]3CC[C@]21C [FLABELLINOL] |  | 9 | 2 | 2 |  |  |  |
| CC1=CC(=O)C2=C(C[C@H]3[C@@]4(C)CC[C@H]5C(C)(C)[C@@H](O)CC[C@@]5(C)[C@H]4CC[C@]23C)C1=O [FLABELLINONE] |  | 14 | 2 | 7 |  |  |  |
| COC1=CC(C)=C2O[C@@]3(CC2(OO)C1=O)[C@@H](O)CC[C@@H]1[C@@]2(C)CC[C@H](O)C(C)(C)[C@@H]2CC[C@]13C (stereo partly specified) [STYPOHYDROPEROXIDE] |  | > 25 | > 21 |  |  |  |  |
| CC1=CC(=O)C(=O)C2=C1O[C@@]1(C2)[C@@H](C)CC[C@@H]2[C@@]3(C)CC[C@H](O)C(C)(C)C3CC[C@]21C (stereo partly specified) [STYPOLDIONE] |  |  |  |  | 27.8 | Active | 37.4 |
